Three molecules from ChEMBL document CHEMBL1148778, “Synthesis and characterization of nonsteroidal glucocorticoid receptor modulators for multiple myeloma” (J Med Chem, 2007) can be followed below.

Assay [1] deals with T1, Glucocorticoid receptor (Homo sapiens, UniProt P04150).
T1 sequence (P04150 whole entry): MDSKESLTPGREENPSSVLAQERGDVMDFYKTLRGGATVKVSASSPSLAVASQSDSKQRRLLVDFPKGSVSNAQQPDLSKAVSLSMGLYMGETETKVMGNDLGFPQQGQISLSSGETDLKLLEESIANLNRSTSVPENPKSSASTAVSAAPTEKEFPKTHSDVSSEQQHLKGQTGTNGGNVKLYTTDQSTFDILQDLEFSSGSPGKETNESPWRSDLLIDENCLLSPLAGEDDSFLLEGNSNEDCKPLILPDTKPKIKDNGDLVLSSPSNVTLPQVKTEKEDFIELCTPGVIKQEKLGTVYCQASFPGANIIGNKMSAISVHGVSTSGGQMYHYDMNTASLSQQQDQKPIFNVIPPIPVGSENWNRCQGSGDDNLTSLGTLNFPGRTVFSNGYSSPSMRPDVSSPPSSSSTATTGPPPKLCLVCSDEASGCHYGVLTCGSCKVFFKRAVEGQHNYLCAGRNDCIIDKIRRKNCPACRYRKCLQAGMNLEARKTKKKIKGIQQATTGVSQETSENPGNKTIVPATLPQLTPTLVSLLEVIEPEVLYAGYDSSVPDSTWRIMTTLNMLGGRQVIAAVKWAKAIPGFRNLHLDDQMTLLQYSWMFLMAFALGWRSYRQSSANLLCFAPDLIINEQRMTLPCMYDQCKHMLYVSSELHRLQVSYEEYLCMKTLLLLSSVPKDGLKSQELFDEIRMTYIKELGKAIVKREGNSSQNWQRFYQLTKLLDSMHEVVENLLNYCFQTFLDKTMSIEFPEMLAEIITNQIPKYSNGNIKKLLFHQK
As to the kind of experiment: Agonist activity at human GR expressed in CV1 cells by GRE activation assay. The assay is classed as functional, cell-based, CV-1.

The target of assay [2] is T1, Glucocorticoid receptor. As to the kind of experiment: Activity at human GR expressed in NHDFneo cells assessed as inhibition of IL-6 production. The assay is classed as cell-based.
For assay [3], the system named is RPMI-8226. As to the kind of experiment: Antiproliferative activity against human RPMI8226 cells after 4 days. In kind it is functional, cell-based. The note with it: RPMI-8226, 96 h.
Assay [4] deals with RPMI-8226. As to the kind of experiment: Antiproliferative activity against human RPMI8226 cells after 4 days relative to Dexamethasone. The assay is classed as functional.
The target of assay [5] is T1, Glucocorticoid receptor. Put plainly: Binding affinity to GR.
Assay [6] deals with T2, Progesterone receptor (Homo sapiens, UniProt P06401).
T2 sequence (P06401 whole entry): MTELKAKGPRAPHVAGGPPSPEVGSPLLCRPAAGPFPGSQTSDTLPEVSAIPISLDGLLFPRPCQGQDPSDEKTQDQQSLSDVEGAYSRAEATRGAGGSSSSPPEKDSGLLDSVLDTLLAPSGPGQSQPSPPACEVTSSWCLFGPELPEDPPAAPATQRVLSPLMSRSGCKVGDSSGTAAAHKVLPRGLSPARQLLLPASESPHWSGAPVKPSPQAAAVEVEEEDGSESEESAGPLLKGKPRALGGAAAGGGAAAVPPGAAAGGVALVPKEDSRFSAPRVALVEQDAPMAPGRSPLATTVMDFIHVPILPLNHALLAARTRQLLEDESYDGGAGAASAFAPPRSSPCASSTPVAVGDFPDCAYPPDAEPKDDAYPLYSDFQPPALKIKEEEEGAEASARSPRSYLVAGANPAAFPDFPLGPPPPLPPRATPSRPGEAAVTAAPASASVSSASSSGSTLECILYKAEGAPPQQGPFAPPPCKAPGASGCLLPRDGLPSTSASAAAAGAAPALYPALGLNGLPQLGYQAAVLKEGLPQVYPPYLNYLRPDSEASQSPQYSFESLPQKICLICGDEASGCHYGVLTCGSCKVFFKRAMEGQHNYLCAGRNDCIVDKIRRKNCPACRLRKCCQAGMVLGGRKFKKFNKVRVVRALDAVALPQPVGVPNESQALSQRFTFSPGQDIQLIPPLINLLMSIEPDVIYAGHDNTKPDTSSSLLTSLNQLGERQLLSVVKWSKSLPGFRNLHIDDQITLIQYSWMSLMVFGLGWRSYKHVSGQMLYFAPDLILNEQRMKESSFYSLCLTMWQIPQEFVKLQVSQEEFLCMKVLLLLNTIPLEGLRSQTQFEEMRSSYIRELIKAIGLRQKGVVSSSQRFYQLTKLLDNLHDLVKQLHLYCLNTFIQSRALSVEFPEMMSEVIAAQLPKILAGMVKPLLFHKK
As to the kind of experiment: Binding affinity to PR. The gist of the method:
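Competitive binding assays on PR and MR. Values are means of at least three separate experiments, each with triplicate determinations, ± SEM. A value without SEM comes from a single determination.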

Assay [7] concerns the target T3, Androgen receptor (Homo sapiens, UniProt P10275).
T3 sequence (P10275 whole entry): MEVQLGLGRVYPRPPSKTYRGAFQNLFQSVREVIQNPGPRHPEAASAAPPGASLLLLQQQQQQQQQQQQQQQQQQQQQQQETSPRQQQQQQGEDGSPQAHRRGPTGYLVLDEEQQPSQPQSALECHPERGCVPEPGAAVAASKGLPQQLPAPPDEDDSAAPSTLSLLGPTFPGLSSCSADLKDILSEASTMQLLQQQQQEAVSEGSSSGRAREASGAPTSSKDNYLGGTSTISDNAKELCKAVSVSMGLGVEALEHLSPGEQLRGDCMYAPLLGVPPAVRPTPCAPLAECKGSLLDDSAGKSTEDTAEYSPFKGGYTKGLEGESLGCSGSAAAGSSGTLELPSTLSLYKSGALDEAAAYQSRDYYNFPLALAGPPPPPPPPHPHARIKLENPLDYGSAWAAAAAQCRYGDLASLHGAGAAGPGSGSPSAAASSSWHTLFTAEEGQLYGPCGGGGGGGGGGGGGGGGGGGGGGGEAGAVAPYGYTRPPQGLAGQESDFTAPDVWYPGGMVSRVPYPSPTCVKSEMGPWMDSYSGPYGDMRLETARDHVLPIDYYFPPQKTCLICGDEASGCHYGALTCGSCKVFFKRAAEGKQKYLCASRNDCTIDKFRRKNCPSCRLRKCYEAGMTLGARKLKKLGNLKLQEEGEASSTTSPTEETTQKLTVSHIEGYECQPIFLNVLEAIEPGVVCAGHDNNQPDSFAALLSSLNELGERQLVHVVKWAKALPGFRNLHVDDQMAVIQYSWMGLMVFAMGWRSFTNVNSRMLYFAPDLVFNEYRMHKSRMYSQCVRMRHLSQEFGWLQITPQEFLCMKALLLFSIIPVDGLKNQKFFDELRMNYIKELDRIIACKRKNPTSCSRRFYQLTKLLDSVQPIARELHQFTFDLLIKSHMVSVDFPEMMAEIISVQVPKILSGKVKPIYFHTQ
As to the kind of experiment: Binding affinity to AR.

As a reminder, the EC50 is the concentration at which the effect is half-maximal. Lower therefore signals an effect from little substance. A word on the IC50: it is the point on the concentration scale where inhibition reaches its midpoint. Usually Ki stands for the dissociation constant of the complex between target and ligand, obtained from inhibition or displacement. Read a low Ki as tighter binding. In assay [1], `COCc1ccsc1/C=C1\Oc2ccc(O)c(OC)c2-c2ccc3c(c21)C(C)=CC(C)(C)N3` gave an EC50 of 0.2 nM. The IC50 came out at 0.2 nM in assay [2] and 8.5 nM in assay [3]. Besides, the Efficacy in assay [4] was 98%. For the same molecule, the values for the inhibition constant Ki in assay [5], in assay [6] and in assay [7] were 0.2 nM, 190 nM and 150 nM, respectively.
On to `COc1c(O)ccc2c1-c1ccc3c(c1/C(=C/c1sccc1CO)O2)C(C)=CC(C)(C)N3`, for which, in assay [1], the concentration for a half-maximal effect (EC50) was found to be 0.2 nM. Moreover, the values for the IC50 in assay [2] and in assay [3] were 0.2 nM and 4.9 nM, respectively. In assay [4], this molecule yielded an Efficacy of 99%. Besides, the inhibitory constant (Ki) in assay [5] amounted to 0.7 nM; in assay [6], 1400 nM; in assay [7], 290 nM.
In turn, `CO/N=C(\C)c1ccsc1/C=C1\Oc2ccc(O)c(OC)c2-c2ccc3c(c21)C(C)=CC(C)(C)N3` displayed an EC50 in assay [1] of 0.1 nM. Also, the IC50 amounted to 0.2 nM in assay [2] and 9.5 nM in assay [3]. Also, in assay [4], the Efficacy was 101%. The Ki in assay [5] was 1.1 nM; in assay [6], 38 nM; in assay [7] it was 110 nM.
